Test results from ChEMBL document CHEMBL4304748, “Design, Synthesis, and Biological Evaluation of a New Series of Carvedilol Derivatives That Protect Sensory Hair Cells from Aminoglycoside-Induced Damage by Blocking the Mechanoelectrical Transducer Channel” (J Med Chem, 2019).
Calls of active or inactive are those of the source. The rule behind the calls is not given here.

Experiments:
Mus musculus [1] = organism: Mus musculus; test: Otoprotective activity against gentamicin-induced outer hair cell death in CD-1 mouse cochlea at 20 uM after 48 hrs by TRITC-phalloidin staining-based microscopic analysis relative to control; type: functional
In short: (§1)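 Mouse cochlear cultures coincubated for 48 h with 5 μM gentamicin plus compound (5, 10 or 20 μM). OHCs counted in a 300 μm long segment of the mid-basal cochlea. Counts compared with 0.5% DMSO control and with gentamicin + 0.5% DMSO cultures.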

Mus musculus [2] = organism: Mus musculus; test: Otoprotective activity against gentamicin-induced outer hair cell death in CD-1 mouse cochlea at 5 uM after 48 hrs by TRITC-phalloidin staining-based microscopic analysis relative to control; type: functional; in short: as §1
Mus musculus [3] = organism: Mus musculus; test: Inhibition of MET in CD-1 mouse cochlea outer hair cells assessed as reduction in MET currents at 10 uM measured at -160 mV to +80 mV membrane potential by patch clamp assay
In short: (§2)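 OHC MET currents recorded before and during exposure to 10 μM compound. Fractional block taken as the current during exposure relative to the control current at each membrane potential.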

[4] = Cytotoxicity against CD-1 mouse cochlea assessed as induction of cell damage at 20 uM in presence of gentamicin after 48 hrs by confocal microscopic analysis; type: toxicity, tissue-based
In short: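 Mouse cochlear cultures exposed 48 h to 5 μM gentamicin plus 20 μM compound, with 0.5% DMSO and gentamicin-only controls. Hair cells and bundle morphology imaged, including confocal imaging of IHC stereociliary bundles. OHC survival counted in a 300 μm segment of the mid-basal region.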

Mus musculus [5] = organism: Mus musculus; test: Inhibition of MET in CD-1 mouse cochlea outer hair cells assessed as blockade of MET currents at 10 uM measured at -164 mV membrane potential by patch clamp assay relative to control; in short: as §2
[6] = Binding affinity to MET in CD-1 mouse cochlea outer hair cells measured at -104 mV membrane potential by patch clamp assay
In short: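 MET currents recorded from outer hair cells of mouse cochlear cultures before and during extracellular superfusion of compound at 1, 3 and 10 μM. Membrane potentials stepped from -164 to +96 mV. Currents normalized to the peak control current at +96 mV for each cell. Dose–response curves at each potential fitted with eq 1 to give KD and Hill coefficient.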

Mus musculus [7] = organism: Mus musculus; test: Otoprotective activity against gentamicin-induced outer hair cell death in CD-1 mouse cochlea at 10 uM after 48 hrs by TRITC-phalloidin staining-based microscopic analysis relative to control; type: functional; in short: as §1

SMILES: COc1ccc(CCN(C)CCCC(C#N)(c2ccc(OC)c(OC)c2)C(C)C)cc1OC (stereo not given)
- Activity (Mus musculus [1]): inactive

SMILES: COc1ccccc1OCCN(CCN1CCOCC1)CC(O)COc1cccc2[nH]c3ccccc3c12 (stereo not given)
- Activity (Mus musculus [2]): inactive
- Activity (Mus musculus [1]): Active
- inhibition (Mus musculus [3]): Active

SMILES: COc1ccccc1OCCNCCCCOc1cccc2[nH]c3ccccc3c12
- Activity (Mus musculus [1]): inactive
- Activity [4]: Toxic

SMILES: OC(CNCCOc1ccccc1)COc1cccc2[nH]c3ccccc3c12 (stereo not given)
- Activity (Mus musculus [1]): inactive
- inhibition (Mus musculus [5]): 50 to 60%
- Activity [4]: Toxic

SMILES: COc1cc2c3cc1Oc1cc(ccc1O)C[C@@H]1c4c(cc(OC)c(O)c4Oc4ccc(cc4)C[C@@H]3N(C)CC2)CC[N+]1(C)C [TUBOCURARINE]
- Kd [6]: 2200 nM

SMILES: OC(CNCCc1ccccc1)Cn1c2ccccc2c2ccccc21 (stereo not given)
- Activity (Mus musculus [1]): inactive
- Activity [4]: Toxic

SMILES: COc1ccccc1OCCCCCCOc1cccc2[nH]c3ccccc3c12
- Activity (Mus musculus [1]): inactive
- Activity [4]: Toxic

SMILES: CCCCNCC(O)COc1cccc2[nH]c3ccccc3c12 (stereo not given)
- Activity (Mus musculus [2]): inactive
- Activity (Mus musculus [1]): Active
- Activity (Mus musculus [7]): inactive
- inhibition (Mus musculus [5]): 50 to 60%

SMILES: COc1ccccc1OCCNCC(O)COc1ccccc1OC (stereo not given)
- Activity (Mus musculus [1]): inactive
- inhibition (Mus musculus [3]): inactive
